ChEMBL document CHEMBL4138104, “Indole carboxylic acid esters of melampomagnolide B are potent anticancer agents against both hematological and solid tumor cells” (Eur J Med Chem, 2017)

What was measured:
Assay type in all cases: functional
[1] = tested on: SK-MEL-2; assay: Growth inhibition of human SK-MEL-2 cells incubated for 48 hrs by sulforhodamine B assay; conditions: SK-MEL-2, 48 h
Summary of the method: (§1)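 NCI-60 screen. Compounds were dosed at five concentrations spanning 10^-4 to 10^-8 M for 48 h at 37 °C. Cells were TCA-fixed, stained with 0.4% SRB and read at 515 nm against time-zero and vehicle controls. GI50 is the concentration giving a 50% reduction in net protein increase.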

[2] = tested on: SNB-75; assay: Growth inhibition of human SNB75 cells incubated for 48 hrs by sulforhodamine B assay; conditions: SNB-75, 48 h
Summary of the method: (§2)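 NCI-60 screen run at NCI. Cells grown in RPMI medium with 5% FBS and 2 mM L-glutamine, plated at 5,000–40,000 cells/well, and preincubated 24 h at 37 °C. Time-zero plates were TCA-fixed. Compounds came from DMSO stocks and were tested at five concentrations from 10^-4 to 10^-8 M for 48 h. Cells were then TCA-fixed, stained with 0.4% SRB, and OD read at 515 nm. GI50 is the concentration giving a 50% reduction in net protein increase versus control.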

[3] = tested on: SR; assay: Growth inhibition of human SR cells incubated for 48 hrs by sulforhodamine B assay; summary of the method: as §2
[4] = tested on: COLO 205; assay: Growth inhibition of human COLO205 cells incubated for 48 hrs by sulforhodamine B assay; conditions: COLO 205, 48 h; summary of the method: as §1
[5] = tested on: T47D; assay: Growth inhibition of human T47D cells incubated for 48 hrs by sulforhodamine B assay; summary of the method: as §2
[6] = tested on: MDA-MB-231; assay: Growth inhibition of human MDA-MB-231/ATCC cells incubated for 48 hrs by sulforhodamine B assay; conditions: MDA-MB-231, 48 h; summary of the method: as §1
[7] = tested on: EKVX; assay: Growth inhibition of human EKVX cells incubated for 48 hrs by sulforhodamine B assay; summary of the method: as §1
[8] = tested on: TK-10; assay: Growth inhibition of human TK10 cells incubated for 48 hrs by sulforhodamine B assay; conditions: TK-10, 48 h; summary of the method: as §2
[9] = tested on: MDA-MB-468; assay: Growth inhibition of human MDA-MB-468 cells incubated for 48 hrs by sulforhodamine B assay; conditions: MDA-MB-468, 48 h; summary of the method: as §1
[10] = Potency index, ratio of melampomagnolide-B EC50 to compound EC50 for human M9-ENL1 cells
Summary of the method: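 M9-ENL1 AML cells, derived by MLL-ENL transduction of human blood cells, were plated at 10^6 cells/mL in alpha-MEM with 5% human plasma, 20% FBS, SCF, IL-3, IL-7 and FLT3 ligand. Exposure was 24 h. Non-apoptotic (Annexin V/7-AAD double-negative) fraction was normalized to vehicle, in triplicate, to give EC50. PTL and MMB were run as reference controls.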

[11] = tested on: M14; assay: Growth inhibition of human M14 cells incubated for 48 hrs by sulforhodamine B assay; conditions: M14, 48 h; summary of the method: as §1
[12] = tested on: ACHN; assay: Growth inhibition of human ACHN cells incubated for 48 hrs by sulforhodamine B assay; summary of the method: as §1
[13] = tested on: 786-0; assay: Growth inhibition of human 786-0 cells incubated for 48 hrs by sulforhodamine B assay; conditions: 786-0, 48 h; summary of the method: as §1
[14] = tested on: Hs-578T; assay: Growth inhibition of human Hs 578T cells incubated for 48 hrs by sulforhodamine B assay; summary of the method: as §1
[15] = tested on: UACC-62; assay: Growth inhibition of human UACC62 cells incubated for 48 hrs by sulforhodamine B assay; conditions: UACC-62, 48 h; summary of the method: as §2
[16] = tested on: IGROV-1; assay: Growth inhibition of human IGROV1 cells incubated for 48 hrs by sulforhodamine B assay; conditions: IGROV-1, 48 h; summary of the method: as §1
[17] = tested on: OVCAR-3; assay: Growth inhibition of human OVCAR3 cells incubated for 48 hrs by sulforhodamine B assay; conditions: OVCAR-3, 48 h; summary of the method: as §1
[18] = tested on: MDA-MB-435; assay: Growth inhibition of human MDA-MB-435 cells incubated for 48 hrs by sulforhodamine B assay; conditions: MDA-MB-435, 48 h; summary of the method: as §1
[19] = tested on: BT-549; assay: Growth inhibition of human BT549 cells incubated for 48 hrs by sulforhodamine B assay; conditions: BT-549, 48 h; summary of the method: as §1
[20] = tested on: DU-145; assay: Growth inhibition of human DU145 cells incubated for 48 hrs by sulforhodamine B assay; conditions: DU-145, 48 h; summary of the method: as §1
[21] = tested on: OVCAR-4; assay: Growth inhibition of human OVCAR4 cells incubated for 48 hrs by sulforhodamine B assay; conditions: OVCAR-4, 48 h; summary of the method: as §1
[22] = tested on: SK-MEL-5; assay: Growth inhibition of human SK-MEL-5 cells incubated for 48 hrs by sulforhodamine B assay; conditions: SK-MEL-5, 48 h; summary of the method: as §1
[23] = tested on: HOP-62; assay: Growth inhibition of human HOP62 cells incubated for 48 hrs by sulforhodamine B assay; conditions: HOP-62, 48 h; summary of the method: as §1
[24] = tested on: PC-3; assay: Growth inhibition of human PC3 cells incubated for 48 hrs by sulforhodamine B assay; conditions: PC-3, 48 h; summary of the method: as §1
[25] = tested on: CAKI-1; assay: Growth inhibition of human Caki1 cells incubated for 48 hrs by sulforhodamine B assay; conditions: CAKI-1, 48 h; summary of the method: as §1

Compound	GI50 [1] [nM]	GI50 [2] [nM]	GI50 [3] [nM]	GI50 [4] [nM]	GI50 [5] [nM]	GI50 [6] [nM]	GI50 [7] [nM]	GI50 [8] [nM]	GI50 [9] [nM]	Ratio IC50 [10]	GI50 [11] [nM]	GI50 [13] [nM]	GI50 [14] [nM]	GI50 [15] [nM]	GI50 [16] [nM]	GI50 [17] [nM]	GI50 [18] [nM]	GI50 [21] [nM]	GI50 [22] [nM]	GI50 [23] [nM]	further results
C=C1C(=O)O[C@@H]2[C@H]3O[C@]3(C)CC/C=C(/COC(=O)c3c[nH]c4ccccc34)CC[C@@H]12	230	200	280	240	400	190	310	280	190	2 - 20	220	320	610	180	250	200	240	250	200	820	GI50 [12]: 210 nM; GI50 [19]: 170 nM; GI50 [20]: 380 nM; GI50 [24]: 380 nM
C=C1C(=O)O[C@@H]2[C@H]3O[C@]3(C)CC/C=C(/COC(=O)CCCc3c[nH]c4ccccc34)CC[C@@H]12	1960	12600	1730	1860	2170	1780	2020	1640	1760	2 - 20	1660	1600	3190	1840	1630	1530	1730	1660	1740	6540	GI50 [19]: 1370 nM; GI50 [20]: 1670 nM; GI50 [24]: 1920 nM
C=C1C(=O)O[C@@H]2[C@H]3O[C@]3(C)CC/C=C(/COC(=O)c3cn(C)c4ccccc34)CC[C@@H]12	1380	1090	340	1240	1190	1050	960	1100	440	2 - 20	1410	1460	2390	1260	690	380	1350	1140	1420	1810	GI50 [12]: 820 nM; GI50 [19]: 510 nM; GI50 [20]: 1010 nM; GI50 [24]: 1470 nM
C=C1C(=O)O[C@@H]2[C@H]3O[C@]3(C)CC/C=C(/COC(=O)c3cc4cc(F)ccc4[nH]3)CC[C@@H]12	1950	11100	2030	1640	1560	1590	1580	1830	1860	2 - 20	1890	1780	2950	1890	1440	1200	1500	1670	1850	2920	GI50 [25]: 1200 nM; GI50 [12]: 1460 nM; GI50 [20]: 1670 nM; GI50 [24]: 1700 nM
C=C1C(=O)O[C@@H]2[C@H]3O[C@]3(C)CC/C=C(/COC(=O)c3cc4cc(Cl)ccc4[nH]3)CC[C@@H]12	1730	570	770	1720	1340	1320	1400	1750	1890	2 - 20	1470	1510	2250	1670	1380	1250	1240	1330	1910	2220	GI50 [25]: 1190 nM; GI50 [12]: 1350 nM; GI50 [19]: 1310 nM; GI50 [24]: 2420 nM
C=C1C(=O)O[C@@H]2[C@H]3O[C@]3(C)CC/C=C(/COC(=O)c3cc4ccccc4s3)CC[C@@H]12	1750	3520	520	1710	1470	1970	1690	1550	1630	2 - 20	1750	1520	2890	1850	1760	440	1330	2080	1750	1810	GI50 [25]: 1460 nM; GI50 [12]: 1500 nM; GI50 [20]: 1050 nM; GI50 [24]: 1830 nM
C=C1C(=O)O[C@@H]2[C@H]3O[C@]3(C)CC/C=C(/COC(=O)c3cc4ccccc4o3)CC[C@@H]12	1770	1340	1150	1550	1350	1640	2020	3010	1500	2 - 20	1430	1810	2910	1680	1390	480	1430	1560	1520	2480	GI50 [12]: 1440 nM; GI50 [19]: 1480 nM; GI50 [20]: 1180 nM; GI50 [24]: 1760 nM
